Measurements: the RNAGym collection of RNA variant scans (doi:10.1126/science.aae0568)
Variants at the floor of the assay were thinned out.

B1: tRNA (parent)
chain: GUUCCGUUGGCGUAAUGGUAACGCGUCUCCCUCCUAAGGAGAAGACUGCGGGUUCGAGUCCCGUACGGAACG

Variants of: B1
Assay: yeast fitness relative to wild type (ratio to wild type); higher = fitter; tRNA-Arg(CCU), competitive growth, 37 C, YPD
How it was run: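 For this measurement, the tRNA-Arg(CCU) gene was varied by chemical synthesis at a 3% per-site mutation rate across 69 sites, and each variant was placed at the native genomic locus in Saccharomyces cerevisiae. The pooled strains went through a 24-hour competition in YPD at 37°C in six parallel replicates, with amplicons from start and end populations read by 100-nucleotide paired-end sequencing. Darwinian fitness relative to wild type followed from the change in each genotype's frequency. Genotypes needed ≥ 100 starting reads, and estimates < 0.5 were set to 0.5.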

Variant	yeast fitness
C5A G50C	0.626
C5A G50C U64C	0.73
C5A G51A	0.71
C5A G51A C61A	≤ 0.5
C5A G51C G63C A65C	≤ 0.5
C5A G52A	0.641
C5A G52C	0.567
C5A G58C A70C	0.644
C5A G58U	0.946
C5A G63A	0.683
C5A G63U	0.722
C5A G67U	0.865
C5A U7A A21G C61G C66G	≤ 0.5
C5A U7A A21G G67C	0.541
C5A U7A A36C G38C C55U C62A	≤ 0.5
C5A U7A G25C C46U	≤ 0.5
C5A U7A G39A C60U C62A	≤ 0.5
C5A U7C A36G	≤ 0.5
C5A U7C A65C	≤ 0.5
C5A U7C U19A G38C A42G	≤ 0.5
C5A U7C U32A G52C C55U C66U	≤ 0.5
C5A U7G A14C U16G A43G U53C C62G	≤ 0.5
C5A U8A C46G	≤ 0.5
C5A U8C	0.929

Variant	yeast fitness
C5A U8C A21G	0.53
C5A U8C C27U A40G C49U C55G	≤ 0.5
C5A U8C C30G C31G A65C	≤ 0.5
C5A U8C G10A A21G A45C G56C	≤ 0.5
C5A U8C U13C G18A C31G C46U	≤ 0.5
C5A U8G A37U G51A G52C U59C	0.639
C5A U13A A20G A42C U59C	≤ 0.5
C5A U13A A45C	0.576
C5A U13A C27G A37G	≤ 0.5
C5A U13A C30U A45C	≤ 0.5
C5A U13A U32C U35A U59C A70U	0.547
C5A U13A U35A U59C A70U	0.58
C5A U13C C27A U28G G67U	≤ 0.5
C5A U13C C29U C55U G56A	≤ 0.5
C5A U13C C29U G56C	≤ 0.5
C5A U13C G18A C31G C46U	≤ 0.5
C5A U13G A14G U32A A42U G52A U54A C60G	≤ 0.5
C5A U13G C24G C31A C62G U64A	≤ 0.5
C5A U13G C24G C31A C62U C66U	≤ 0.5
C5A U13G U32A A42U G52A U54A A69C	≤ 0.5
C5A U16A A43G U59A C61A	≤ 0.5
C5A U16A A45G G50A C61U	≤ 0.5
C5A U16A C22G A37U	0.717
C5A U16A C22G C30A	≤ 0.5

Variant	yeast fitness
C5A U16A G39A A45G G50A	≤ 0.5
C5A U16C A21C C33U A40G A43U U54G C62G	≤ 0.5
C5A U16C C22U	0.612
C5A U16C C22U G63A	0.553
C5A U16C C30A A45U G50C G63A	≤ 0.5
C5A U16G A21C C24U C30A	0.618
C5A U16G C27U C29U A36U G41A C49U C66U	≤ 0.5
C5A U19A G38C	≤ 0.5
C5A U19C	1.08
C5A U19C C22G C24A G39C A45C	0.596
C5A U19C C27U C29G C34A A42C U54A	≤ 0.5
C5A U19C C34G C55A U64G A69C	0.598
C5A U19C G50A C55A C66A	≤ 0.5
C5A U19G C31G U53A	0.775
C5A U26A A42C	≤ 0.5
C5A U26A A43U A65U	≤ 0.5
C5A U26A C27G C30G A36U G38C C46U C49G A65U	≤ 0.5
C5A U26A C66A	≤ 0.5
C5A U26A G51C C61G	≤ 0.5
C5A U26C	0.954
C5A U26C C27U	0.687
C5A U26C G41C A43U A57G	≤ 0.5
C5A U26G C60G C61U	≤ 0.5
C5A U28A C31U G51C	≤ 0.5

Variant	yeast fitness
C5A U28C	0.784
C5A U28G C30G A40C A42U	≤ 0.5
C5A U28G C66U	≤ 0.5
C5A U32C A36C G51A	0.59
C5A U32G	0.584
C5A U32G C55U	≤ 0.5
C5A U35C	0.869
C5A U35C A36U	0.57
C5A U35C C66U	0.579
C5A U35C G44A G48C C55A	≤ 0.5
C5A U35C G44A G48C C55G	≤ 0.5
C5A U35C G44A G48C C55G A70C	≤ 0.5
C5A U35C G44A G48C C55G C66U A70U	0.558
C5A U35G A42C A69C	0.588
C5A U35G C60G	≤ 0.5
C5A U35G C60U C62G A70G	≤ 0.5
C5A U35G U47C C61G	≤ 0.5
C5A U47C	0.85
C5A U47C A70G	0.705
C5A U53G C60A	≤ 0.5
C5A U54A	0.699
C5A U54C C61U C62U A69U	0.546
C5A U59A C66A	≤ 0.5
C5A U59C	0.807

Variant	yeast fitness
C5A U59G	0.746
C5A U64A	0.766
C5A U64C	0.96
C5G A14C A20G C29A C31G U54A	≤ 0.5
C5G A14C A37G	≤ 0.5
C5G A14C A37G C62G A69U	≤ 0.5
C5G A14C C29A C31G A65C	≤ 0.5
C5G A14C C29A C31G U54A A70U	0.545
C5G A14C C29U C33G	≤ 0.5
C5G A14C C31G G56A A70U	≤ 0.5
C5G A14C G18A A21G A36U A45U	≤ 0.5
C5G A14C G18A A43G A45C C46U	0.579
C5G A14C G18A A43G A45C C46U A57G	≤ 0.5
C5G A14C G18A A43G A45C C46U A69C	≤ 0.5
C5G A14C G23C C33U G38A G58C A70G	≤ 0.5
C5G A14C G23C G38A G58C G63A A70G	≤ 0.5
C5G A14C G25A U32C G41C G50A C61G	≤ 0.5
C5G A14C G38C G39A A43C C60G A65C	≤ 0.5
C5G A14C U28A C31A A45U C49A C66U	≤ 0.5
C5G A14G	0.999
C5G A14G A21U A57U	≤ 0.5
C5G A14G A36U	0.647
C5G A14G A36U G67A	≤ 0.5
C5G A14G G17A U32C G56C C60G	0.554

Variant	yeast fitness
C5G A14U A20C A45G	≤ 0.5
C5G A14U A36C C61G C62A A69C	≤ 0.5
C5G A14U A37U A45C C62U	≤ 0.5
C5G A14U C24G A70U	≤ 0.5
C5G A14U C30A C62A	≤ 0.5
C5G A14U C33G A43U U54C	≤ 0.5
C5G A14U G18A A21U A42C G48C	≤ 0.5
C5G A14U G18A A21U A42G	0.646
C5G A14U G18A A21U A42G G68A	0.522
C5G A14U G25A C33A C61U	≤ 0.5
C5G A14U G25A G56A G67A	≤ 0.5
C5G A14U G67A A69G	0.503
C5G A14U G68C	≤ 0.5
C5G A15C	0.626
C5G A15C A21U C24U A57G G67U	≤ 0.5
C5G A15C G18C C49U U64A A69U	≤ 0.5
C5G A15G A21G G25C C33U	≤ 0.5
C5G A15G A21G G25C C33U G68A	≤ 0.5
C5G A15G C24G C60A	≤ 0.5
C5G A15G C27G U28A U32A A45G C46U G56C C61U	0.736
C5G A15G C61U	0.539
C5G A15G U54A C55G	≤ 0.5
C5G A15U	0.747
C5G A15U A20U A40C G67A	0.538

Variant	yeast fitness
C5G A15U C30A C31A C66G	≤ 0.5
C5G A15U C46U A70G	≤ 0.5
C5G A15U C49U A57U C61A	0.663
C5G A15U C61U	≤ 0.5
C5G A15U G50A A69U	≤ 0.5
C5G A15U G56A A70G	≤ 0.5
C5G A15U U35A G50A U54G	≤ 0.5
C5G A20C C24U	≤ 0.5
C5G A20C C24U C55U	≤ 0.5
C5G A20C C27G C49U U53A	0.568
C5G A20C C27G G67U	≤ 0.5
C5G A20C G23A U54A	≤ 0.5
C5G A20C G48A	≤ 0.5
C5G A20C U28C C29A A36U A40U C49G G63C A70U	0.579
C5G A20G A36C A42G	≤ 0.5
C5G A20G A36G C66A	≤ 0.5
C5G A20G A40G G44A C46G	0.517
C5G A20G C46U	0.638
C5G A20G C55G	0.538
C5G A20G G58C	0.648
C5G A20U	0.621
C5G A20U A37G U64A	0.577
C5G A20U A65G	0.65
